Assay outcomes as filed in PubChem BioAssay.
Scp1 inh: Scp-1 (human) phosphatase inhibition | inhibition, % at 20 µM | AID 493091 | Recombinant Scp1, phosphopeptide, malachite green phosphate absorbance | 340,000 tested, 0.88% active;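 active = inhibition above about 50% at 20 µM, limit read from the data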;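 note: plate controls were DMSO wells with enzyme for no effect and wells lacking enzyme for full effect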
Target sequence (Q9GZU7 76-261 limits assumed): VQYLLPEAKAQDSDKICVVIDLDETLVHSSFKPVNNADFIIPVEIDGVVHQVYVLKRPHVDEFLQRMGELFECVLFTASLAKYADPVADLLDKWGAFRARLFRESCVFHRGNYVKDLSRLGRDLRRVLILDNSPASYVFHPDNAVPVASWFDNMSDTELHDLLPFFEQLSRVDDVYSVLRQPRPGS
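Material – SCP-1 phosphatase catalytic domain, residues 76-261 · Buffer or medium – Acidic Tris acetate buffer with magnesium and detergent · Also added – Phospho 17-mer peptide substrate · Compound – single 20 µM dose, 1% DMSO · Times – 45 min room-temperature reaction, 5 min colour, 30 min stabiliser · Technique – Phosphate-binding colour reagent, absorbance read at 630 nm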
SUMO1-SIM PPI: SUMO1-SIM interaction modulation; SUMO1 binding to a labelled peptide, TR-FRET, 1 h; AID 602429; inhibition, % at 20 µM; 360,000 tested, 0.33% active; in the data active = inhibition above about 37%
Target sequence (P63165 whole entry, looked up): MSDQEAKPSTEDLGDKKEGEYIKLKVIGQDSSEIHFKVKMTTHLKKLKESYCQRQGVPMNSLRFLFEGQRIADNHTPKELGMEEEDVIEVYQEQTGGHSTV
STEP inh: inhibitors of human striatal-enriched phosphatase STEP | P54829 | recombinant STEP, OMFP fluorogenic substrate, fluorescence | inhibition, % at 20 µM | 360,000 tested, 0.25% active;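 active = inhibition at 20 µM, scaled per plate between control wells, above about 37%, limit read from the data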;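 note: 0% = DMSO with enzyme and substrate and 100% = substrate only without enzyme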
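System: isolated STEP enzyme; schedule: 20 min enzyme reaction at room temperature, protected from light; medium: Bis-Tris buffer pH 6.0, 2.5 mM DTT, 0.005% Tween 20; signal: fluorescence, 480/540 nm; dosing: single compound dose of 20 µM, 1% DMSO final; also added: OMFP substrate, 25 µM final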
LMPTP inh: blocks human LMPTP phosphatase; recombinant LMPTP-A, OMFP fluorogenic substrate, fluorescence intensity; AID 651560; inhibition, % at 20 µM; P24666; 360,000 tested, 0.22% active;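 active = compounds that cut the enzyme signal by at least half of the control window in the single-dose screen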;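 note: plate controls were DMSO wells with enzyme plus substrate for no effect and substrate without enzyme for full effect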
Target sequence (P24666 whole entry, looked up): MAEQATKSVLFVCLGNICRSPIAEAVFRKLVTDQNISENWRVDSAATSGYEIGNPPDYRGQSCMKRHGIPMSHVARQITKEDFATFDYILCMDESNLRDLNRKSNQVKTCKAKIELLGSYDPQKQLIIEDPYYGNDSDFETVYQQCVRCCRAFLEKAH
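material = LMPTP-A | quantity = 0.625 nM enzyme | reagent = OMFP substrate, 400 µM final | buffer or medium = Bis-Tris pH 6.0, DTT, detergent | detection = endpoint fluorescence intensity from OMFP dephosphorylation | dosing = single 20 µM dose | read-out basis = % inhibition relative to no-enzyme and uninhibited control wells | control set = no-enzyme and uninhibited controls | timing = 50 min at room temperature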
DNMT1 block: inhibitors of human DNMT1; P26358; DNMT1 molecular beacon, Hinp1I cleavage, fluorescence; inhibition (reported as % activation of signal), % at 10 µM; 360,000 tested, 0.83% active; in the data active = inhibition above about 50%
Scp1 confirm: confirmation of human Scp-1 phosphatase inhibitors; inhibition, % at 20 µM; shares compounds with Scp1 inh; 2,500 tested, 61% active; recombinant SCP-1 catalytic domain, phosphate release, malachite green absorbance;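 note: plate controls were DMSO with enzyme for no effect and buffer wells lacking enzyme for full effect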
MG interference: colorimetric interference in Scp-1 counter-screen; shares compounds with Scp1 inh; 2,500 tested, under 10 active; Colorimetric interference counterscreen, malachite green absorbance 630 nm; apparent inhibition (interference), % at 20 µM;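 note: compounds added after enzyme reaction finished so only phosphate colour detection is probed; plate controls were DMSO wells with completed Scp-1 reaction for no effect and substrate wells lacking enzyme for full effect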
Scp1 DSF: binds human Scp-1, shifting its melting temperature | Recombinant SCP1, Sypro Orange thermal shift Tm | AID 540329 | 1,500 tested, 25% active | thermal shift relative to vanadate control, % at 40 µM | shares compounds with Scp1 inh;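 active = substances whose mean melting-temperature shift, as a percentage of the reference inhibitor's shift, reaches about 5.3%, limit read from the data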;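 note: 0% = Tm of DMSO wells and 100% = Tm with sodium orthovanadate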
Numbers without * were called inactive; / = no result given. Hits are enriched below; roughly 1.7% of the tested compounds scored in any of these assays.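 Rule for the calls, unless noted: active = inhibition of at least 30% at 20 µM; inactive = the rest.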

SMILES	Scp1 inh	SUMO1-SIM PPI	STEP inh	LMPTP inh	DNMT1 block	Scp1 confirm	MG interference	Scp1 DSF
NC(=O)c1ccccc1NC(=O)/C=C/c1ccc(Cl)cc1	6	0	-2	1	0	/	/	/
Cc1ccccc1CNC(=O)C1CCC(=O)N(Cc2cccc(F)c2)C1 (configuration not stated)	1	4	1	-1	2	-13	-13	/
Cn1c(SCC(=O)N/N=C/C=C\c2ccco2)nc2ccccc21	84*	16	6	26	54*	62*	-12	0
C=CCONC(=O)Cc1ccccc1	4	1	-3	0	-3	/	/	/
Cc1cc2ccccn2c1C(=O)c1ccc(N/N=C/c2ccc(C(=O)O)cc2)c([N+](=O)[O-])c1	114*	104*	99*	8	88*	70*	-19	6.4*
CCOC(=O)c1cn(CC)c2cc3c(cc2c1=O)OCO3	64*	8	-1	0	-2	-12	-5	/
Nc1ccc(Oc2ncccn2)c(Cl)c1	5	-14	-5	2	0	/	/	/
CC12CCC(C[N+](C)(C)C1)C2(C)C (configuration not stated)	86*	-3	0	-1	1	96*	-5	-5
Cc1cc(C)n(-c2ccc(Oc3ccccc3)c(S(=O)(=O)O)c2)n1	65*	1	37	4	28	47*	-17	-4
Cc1ccc(C(=O)NCCCNC(=O)COc2ccccc2Cl)cn1	58*	-5	-1	-1	-1	-5	-9	/
Cc1cc(C)n2nc(C(=O)OCC(=O)c3ccccc3)nc2n1	73*	1	2	0	3	-10	-21	/
COc1ccc(CCC(N)=O)cc1OC	16	-3	4	0	1	/	/	/
O=C(COc1ccccc1Cl)NCc1ccco1	-8	-2	-2	-2	-2	/	/	/
COc1ccc(S(=O)(=O)N(C)c2ccc(C(=O)N3CCN(c4ccccc4)CC3)cc2)cc1OC	0	4	4	0	-1	/	/	/
Cc1ccc(NC(=O)CN(C)C(=O)c2ccc(S(=O)(=O)N(C)c3ccccc3)cc2)cc1	54*	-3	-3	0	-1	22	-13	/
CCOC(=O)c1ccc(NC(=O)C2CCN(S(=O)(=O)CC)CC2)cc1	-1	2	-3	-3	21	/	/	/
O=C(N/N=C/c1ccccc1)c1ccc(-c2ccccc2)cc1	-2	6	-3	-2	2	/	/	/
COc1ccc(C(=O)NCc2nnc(SCC(=O)Nc3ccccc3OC)o2)cc1	-5	1	0	-1	-1	/	/	/
CC(=O)c1cccc(NC(=O)COc2cc3oc(=O)c(CC(C)O)c(C)c3cc2Cl)c1 (configuration not stated)	51*	-6	-1	3	9	46*	-13	-20
CCCc1ccc2oc(C(=O)N3CCC(COC)C3)c(C)c2c1 (configuration not stated)	69*	-2	2	1	-2	3	-3	/
COc1cccc(-c2c(C(=O)O)cc(O)c3ccc(OC)cc23)c1	-8	1	0	-1	7	/	/	/
Cc1ccc(NC(=O)CC(=O)Nc2ccc(C)c(C)c2)cc1C	62*	4	1	1	6	82*	-2	0
N#C/C(=C/c1ccc(-c2ccc(C(=O)O)c(Cl)c2)o1)C(=O)NCC1CCCO1 (configuration not stated)	106*	-4	0	-2	11	55*	-13	-12
COc1ccc(-n2nc(C(=O)NCC(=O)NC(C)C)c3ccccc3c2=O)cc1Cl	5	-22	0	-1	1	/	/	/
COc1ccc(NC(=O)NNC(=O)c2ccc(-c3ccccc3)cc2)c(OC)c1	2	2	5	4	2	/	/	/
